By inhibition is commonly meant the change of the read-out against control, counted positive when it falls. One may read the logD as the decadic logarithm of the distribution of all forms, ionised or not, between an organic phase and buffer at a given pH. Low readings indicate lower lipophilicity, high ones higher lipophilicity.

We go through four molecules from PMC10448436 (Journal of medicinal chemistry, 2022).

A value given as a limit tells only on which side of the number the result lay.

A short description of data set [1]: In vitro stability of the formulated radioligand. Type of data set: physicochemical. Summed up:
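After HPLC purification, the radiotracer fraction was collected into Tween 80 and ethanol, evaporated and redissolved in 5 mL sterile normal saline. It was then passed through a 0.22 μm filter. The formulated solution was checked for radiolysis up to 90 min.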

For data set [2], the target named is T1, TARP γ−8 (Rattus norvegicus, UniProt Q8VHW5).
T1 sequence (Q8VHW5 1-421): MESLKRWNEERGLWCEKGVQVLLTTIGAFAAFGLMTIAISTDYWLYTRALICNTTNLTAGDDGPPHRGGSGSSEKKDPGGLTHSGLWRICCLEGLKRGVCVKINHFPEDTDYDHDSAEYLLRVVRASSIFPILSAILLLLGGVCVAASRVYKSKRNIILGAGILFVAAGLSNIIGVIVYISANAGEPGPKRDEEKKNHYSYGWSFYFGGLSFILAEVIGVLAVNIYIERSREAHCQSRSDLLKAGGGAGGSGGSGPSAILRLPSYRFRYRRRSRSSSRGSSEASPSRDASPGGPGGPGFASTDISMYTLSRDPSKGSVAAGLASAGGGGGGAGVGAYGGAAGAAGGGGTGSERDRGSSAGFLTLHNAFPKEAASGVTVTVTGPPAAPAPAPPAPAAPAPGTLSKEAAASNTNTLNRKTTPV
The experiment in a line: PET imaging in rat brain. The data set is classed as in vivo, Sprague-Dawley rats. The method in brief: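 Male Sprague-Dawley rats (210−230 g) were kept under 1–2% isoflurane. The 11C-labelled test compound was injected via tail-vein catheter (38.5 ± 2.8 MBq, 0.3 ± 0.2 nmol), followed by a dynamic 3D PET scan for 60 min, co-registered to an MR template. Decay-corrected data were expressed as SUV, and BPND maps were derived by SRTM. Mean ± SD, n = 3.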

For data set [3], the target named is T1, TARP γ−8. In words: In vitro autoradiography on rat brain sections. The data set is classed as binding. The method in brief:
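Frozen rat brain sections (stored −80 °C) were pre-incubated in 50 mM Tris-HCl for 20 min at ambient temperature, then incubated with the 11C-labelled test compound. For blocking, unlabelled inhibitor (1 μM) was added to the incubation solution beforehand. Sections were washed three times in ice-cold buffer, dipped 10 s in cold water, cold-air dried and exposed to imaging plates. ROI radioactivity was read as PSL/mm2.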

The target in a further data set is T2, 5-HT1A (Homo sapiens, UniProt P08908).
T2 sequence (P08908 1-422): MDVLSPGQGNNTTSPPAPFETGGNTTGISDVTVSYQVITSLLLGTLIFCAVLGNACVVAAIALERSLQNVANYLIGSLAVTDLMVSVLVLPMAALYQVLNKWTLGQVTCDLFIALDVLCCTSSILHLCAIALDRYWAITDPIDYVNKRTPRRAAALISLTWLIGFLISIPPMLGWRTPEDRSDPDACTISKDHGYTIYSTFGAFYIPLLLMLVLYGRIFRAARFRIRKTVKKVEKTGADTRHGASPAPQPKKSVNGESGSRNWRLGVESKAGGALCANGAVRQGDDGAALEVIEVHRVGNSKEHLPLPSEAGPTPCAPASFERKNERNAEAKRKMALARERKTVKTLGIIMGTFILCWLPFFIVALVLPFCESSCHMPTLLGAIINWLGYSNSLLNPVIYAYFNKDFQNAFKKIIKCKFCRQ
The experiment in a line: Off-target counter screen at 10 μM. Type of data set: binding. The note with it: read-out: target inhibition, 5-HT1A.

In a further data set the target is T3, Alpha2C (Homo sapiens, UniProt P18825).
T3 sequence (P18825 1-462): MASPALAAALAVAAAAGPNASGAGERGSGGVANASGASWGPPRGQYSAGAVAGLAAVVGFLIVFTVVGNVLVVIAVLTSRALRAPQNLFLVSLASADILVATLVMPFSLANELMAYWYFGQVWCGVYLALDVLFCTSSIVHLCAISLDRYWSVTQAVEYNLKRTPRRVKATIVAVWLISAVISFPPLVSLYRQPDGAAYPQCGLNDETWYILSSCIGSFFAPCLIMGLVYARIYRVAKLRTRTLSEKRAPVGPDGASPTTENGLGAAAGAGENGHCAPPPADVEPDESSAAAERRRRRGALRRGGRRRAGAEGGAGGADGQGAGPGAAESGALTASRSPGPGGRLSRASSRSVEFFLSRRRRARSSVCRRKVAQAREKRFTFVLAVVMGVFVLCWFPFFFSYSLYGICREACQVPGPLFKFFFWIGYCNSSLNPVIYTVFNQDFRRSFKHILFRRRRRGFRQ
In words: Off-target counter screen at 10 μM. The data set is classed as binding. The note with it: read-out: target inhibition, Alpha2C. (In general: A counterscreen serves to expose hits that act by an unwanted route or on another target.)

Another data set in a line: Shake-flask logD7.4. The data set is classed as physicochemical. Particulars: pH 7.4.
For a further data set, the system named is 5-HT1A, Alpha2C and DOR. The experiment in a line: Follow-up binding assays, selectivity towards TARP γ−8. Particulars: follow-up 5-HT1A.
In data set [4] the target is DOR (delta opioid receptor) (Homo sapiens, UniProt P41143). In words: Off-target counter screen at 10 μM. Type of data set: binding. Particulars: read-out: target inhibition, DOR.
For data set [5], the system named is ionotropic glutamate receptors (iGluR). In words: Off-target counter screen at 10 μM. Type of data set: binding.
[6] abbreviates: tracer [11C]8, blocking with 8 (1 μM).
Where [7] appears, read: tracer [11C]15, pretreatment with JNJ-55511118 (1 mg/kg), rat.

DOR (delta opioid receptor), sequence (P41143 whole entry): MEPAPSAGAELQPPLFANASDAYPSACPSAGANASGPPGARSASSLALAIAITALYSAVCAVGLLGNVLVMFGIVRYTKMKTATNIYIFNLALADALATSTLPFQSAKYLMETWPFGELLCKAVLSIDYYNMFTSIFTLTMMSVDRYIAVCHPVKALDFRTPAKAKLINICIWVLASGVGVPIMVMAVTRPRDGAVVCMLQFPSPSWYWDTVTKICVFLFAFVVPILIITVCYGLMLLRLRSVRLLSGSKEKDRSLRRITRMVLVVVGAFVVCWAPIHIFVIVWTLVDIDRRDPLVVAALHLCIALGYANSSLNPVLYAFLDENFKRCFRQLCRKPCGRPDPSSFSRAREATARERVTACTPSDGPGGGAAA

Regarding `[11CH3]c1ccc2nc(C3CCC3)n(-c3ccc4[nH]c(=O)sc4c3)c2n1` [[^11C]8, 6-(2-cyclobutyl-5-[^11C]methyl-3H-imidazo[4,5-b]pyridin-3-yl)benzo[d]thiazol-2(3H)-one], the “radiolysis in the formulated solution” value in [1] (up to 90 min) is on record as “no radiolysis was observed”. The same molecule had an in vitro stability in [1] (up to 90 min after formulation) above 95%. In addition, the “maximum SUV in the brain” value on TARP γ−8 [2] (at 2.5 min, baseline, rat) came to 0.4. Moreover, the “blood brain barrier penetration” value at TARP γ−8 [2] (rat PET, baseline) is listed as “failed to penetrate the blood brain barrier”. Besides, on TARP γ−8 [3] (setting [6]), the “change of bound radioactivity in cerebellum (reference region)” value is reported as “no notable change” and the “reduction of bound radioactivity in hippocampus” value is given as 83%.

Consider `Cc1ccc2nc(C3CCC3)n(-c3ccc4[nH]ncc4c3)c2n1` [Compound 15, 2-Cyclobutyl-3-(1H-indazol-5-yl)-5-methyl-3H-imidazo[4,5-b]pyridine], for which the inhibition at 10 µM (on 5-HT1A; at Alpha2C; in data set [4]) was above 50% each time. In the data set “Shake-flask logD7.4”, the logD was determined as 2.5 ± 0.01. The “selectivity towards TARP γ−8 among any other tested CNS targets” value with 5-HT1A, Alpha2C and DOR is reported as “greater than 750 fold”. Further, the “interaction with related iGlu receptor family” value in data set [5] is “no substantial interaction”.

Take `O=c1[nH]c2ccc(-c3c(Cl)cccc3OC(F)(F)F)cc2[nH]1` [JNJ-55511118, reference compound]: on TARP γ−8 [2] (setting [7]), the “reduction of BPND values” is given as 66–81% and the “reduction of radioactivity uptake in hippocampus based on AUC” value is 35–47%. The “reduction of uptake in hippocampus” value on TARP γ−8 [3] (tracer [11C]15, blocking with JNJ-55511118 (1 μM)) stood at 77%.

In turn, `Cc1ccc2nc(C3CCC3)n(-c3ccc4[nH]c(=O)sc4c3)c2n1` [Compound 8, 6-(2-Cyclobutyl-5-methyl-3H-imidazo[4,5-b]pyridin-3-yl)benzo[d]thiazol-2(3H)-one] had a logD in the data set “Shake-flask logD7.4” of 2.3 ± 0.06.
